Experimental data pooled from the literature.
Organism: Staphylococcus aureus
Effect on: microbial growth

Cc1ccc(C)n1-c1ccc(-c2nnc(-c3ccc(N(C)C)cc3)[nH]2)cc1
MIC (broth dilution; ATCC11632; 18 h): 8 µg/mL

Clc1ccc(-c2nc3ccccc3[nH]2)cc1Cl
MIC (broth dilution; ATCC29213 MSSA): 32 µg/mL

C/C(=C\c1ccc(C#N)cc1)C(=O)Nc1ccc(C(=O)N[C@@H](CC(N)=O)C(=O)Nc2ccc(C(=O)Nc3ccc(C(=O)Nc4ccc(C(=O)O)cc4)c(O)c3OC(C)C)cc2)cc1
MIC (ATCC29213): 0.06 µg/mL

CN(C)c1ccc(-c2nc3ncc(Cl)c(N4CCN(CC(=O)Nc5nccs5)CC4)c3[nH]2)cc1
MIC (NCTC8325): > 30 µM

Clc1ccc(-c2nc3ccccc3n2Cc2ccccc2)cc1
MIC (broth dilution; ATCC29213 MSSA): 64 µg/mL

CC1(C)S[C@@H]2[C@H](NC(=O)COc3ccccc3)C(=O)N2[C@H]1C(=O)O
MIC (broth dilution; MRSA; 18 h; clinical isolate): > 128 µg/mL

O=[N+]([O-])c1cnc2ccccc2c1O
MIC: > 128 µg/mL

c1cncc(CN2CCC(n3ncc4c(N5CCOCC5)nc(-c5ccc6[nH]ccc6c5)nc43)CC2)c1
MIC (NCTC8325): > 30 µM

CC1(C)S[C@@H]2[C@H](NC(=O)[C@H](N)c3ccccc3)C(=O)N2[C@H]1C(=O)O
MIC (broth dilution; CCARM3090): 16 µg/mL

C[C@@H](Oc1cc(-n2cnc3ccc(CN4CCN(C)CC4)cc32)sc1C(N)=O)c1ccccc1C(F)(F)F
MIC (NCTC8325): > 30 µM

CC(C)Oc1c(NC(=O)c2ccc(NC(=O)[C@H](CC(N)=O)NC(=O)c3ccc(NC(=O)CCc4ccc(C#N)cc4)cc3)cc2)ccc(C(=O)Nc2ccc(C(=O)O)cc2)c1O
MIC (ATCC29213): > 64 µg/mL

C/C=C(\C)c1cc(O)c(C)c(OC(=O)c2c(C)c(Cl)c(O)c(Cl)c2O)c1
MIC (broth dilution; 745524): 4 µg/mL
